Compound activity as filed in PubChem BioAssay.
SF1 activator – SF-1 (human) activation; Q13285; CHO-K1 Gal4-SF-1 LBD luciferase reporter; % increase over DMSO SF-1-specific signal; activation, % at 10 µM; 65,000 tested, 1.9% active; AID 522;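 active = activation above the mean activation of all tested compounds plus 3 SD, cut at about 50% in these data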
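Compound – one dose, 10 µM compound, 1% DMSO · Test system – transient Gal4-SF-1 LBD reporter, CHO-K1 · Input – 4,000 cells in each well · Read-out basis – percent activation relative to DMSO median and mock-transfected background · Replicates – single measurement per compound · Technique – steady-glow luciferase luminescence, read after 15 min reagent incubation · Timing – 20 h compound treatment, 37 °C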
M1 antagonist – M1 muscarinic receptor (rat) antagonism. AID 628. CHO-M1 cells, Fluo-4 calcium, ACh EC80 antagonist mode; active compounds read low. B-score at 10 µM. P08482. 64,000 tested, 3.4% active;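 active = calcium fluorescence response, raw or row-and-column corrected B-score, differing from the plate sample mean either way at a set confidence level, mostly lower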
M1 agonist – M1 muscarinic receptor agonism; CHO-M1 cells, Fluo-4 calcium fluorescence, agonist mode; active compounds read high; B-score at 10 µM; 64,000 tested, 3% active;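 active = fluorescence rise, raw or as B-score row- and column-corrected plate score, outside the 99.7% band of its plate's samples, either direction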
D1 mod – allosteric modulators of human D1 dopamine receptor; P21728; HEK293 D1, CRE-luciferase, dopamine EC30 potentiation; actives deviate in either direction; B-score at 10 µM; 58,000 tested, 5.9% active; AID 641;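 active = luminescence count or its row- and column-corrected plate score outside the 99.7% band of the plate's sample wells, on either side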
mHtt clearance – compounds clearing mutant huntingtin protein. inhibition, % at 1.5 µM. HeLa Exon1htt(103Q)mCFP, aggregate imaging; zero = plate's median compound well. 47,000 tested, 0.42% active. AID 853;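 active = inhibition of aggregate fluorescence above about 70%, also judged a hit by eye on the cell image, limit read from the data, passing the limit was not always enough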;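 note: cells exposed to compound for three days before fixation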
RORa activator – activators of human nuclear receptor RORA; activation, % at 10 µM; 65,000 tested, 1.5% active; P35398; CHO-K1 Gal4-RORA LBD luciferase reporter, luminescence; percent increase over mock-subtracted basal signal;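 active = activation above the mean of all tested compounds plus 3 SD, cut at about 49% in these data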
Target sequence (P35398 whole entry, looked up, the tested form may be a part): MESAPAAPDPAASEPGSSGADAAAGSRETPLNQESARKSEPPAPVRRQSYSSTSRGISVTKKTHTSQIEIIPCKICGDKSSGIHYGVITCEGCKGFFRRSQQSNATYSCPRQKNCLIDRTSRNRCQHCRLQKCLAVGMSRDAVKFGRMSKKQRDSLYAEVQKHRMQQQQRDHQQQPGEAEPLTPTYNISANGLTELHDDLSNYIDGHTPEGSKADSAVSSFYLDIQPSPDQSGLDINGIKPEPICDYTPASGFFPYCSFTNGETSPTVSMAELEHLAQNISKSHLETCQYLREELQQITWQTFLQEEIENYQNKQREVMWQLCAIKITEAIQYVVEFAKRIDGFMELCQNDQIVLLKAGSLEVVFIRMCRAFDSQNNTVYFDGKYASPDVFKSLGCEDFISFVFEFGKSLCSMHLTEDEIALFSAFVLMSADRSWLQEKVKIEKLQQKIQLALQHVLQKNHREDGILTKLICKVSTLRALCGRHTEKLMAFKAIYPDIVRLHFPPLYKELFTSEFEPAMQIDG
A number is an active result; - = inactive; . = not tested or not shown. Hits are enriched below; roughly 11% of the tested compounds scored in any of these assays.

SMILES	SF1 activator	M1 antagonist	M1 agonist	D1 mod	mHtt clearance	RORa activator
COCCCNC(=O)CCCn1c(=O)c2ccccc2n(CC(=O)Nc2c(C)cc(C)cc2C)c1=O	-	-	-	-6.96	.	-
COc1ccc(OC)c(NC(=O)Cn2cc(C(=O)c3ccco3)c3ccccc32)c1	-	-	-	-	75.8	-
CCOC(=O)c1sc(NC(=O)C(C)(C)C)cc1C	.	.	.	.	-	.
Cc1ccc(-c2nc3cnccn3c2Nc2c(C)cccc2C)o1	.	.	.	.	-	.
O=c1c2c3c(sc2n2c(=S)[nH]nc2n1Cc1ccccc1)CN(Cc1ccccc1)CC3	.	.	.	.	-	.
O=S(=O)(Nc1ccc2c(c1)OCO2)c1ccc(Br)s1	-	-	-	-	.	-
Cn1c(SCC(=O)N2CCCCC2)nc2cccnc21	-	-	-	-	-	-
CCCN1C(=O)c2cc(C(=O)NC3CCCCCC3)ccc2C1O (configuration not stated)	.	-	-	-3.18	-	.
CCCCC(=O)Nc1cccc(-c2nnc(-c3ccccc3)o2)c1	-	-	2.67	-	-	67.9
Cc1ccc(-n2c(SCC(=O)Nc3ccc4c(c3)OCO4)nnc2-c2cccs2)cc1	-	-	-	-	-	-
CC1CCN(c2ccc(C(=O)NCCc3ccccc3)cn2)CC1	-	-	-	-	.	60
CCCn1c(SCC(=O)Nc2ccc3c(c2)OCCO3)nnc1-c1ccco1	-	.	.	-	.	-
CCOC(=O)c1sc(NC(=O)c2ccc(CC)s2)nc1C	119	-	-	-	-	72
COC(=O)Cn1cnc2c(C#N)c3n(c2c1=O)CCCCC3	-	-	-	-	-	-
Cc1ccc(N2C(=O)c3n[nH]c(C)c3C2c2ccco2)cc1 (configuration not stated)	-	-	-	-	-	66.7
O=C(Nc1ccc2nc3n(c(=O)c2c1)CCCCC3)c1ccccn1	-	-	-	-	.	54
Cc1[nH]c(=O)c(C(=O)/C=C/c2ccccc2F)c2c1CCCC2	.	.	.	.	-	.
O=C(Nc1cccc(-c2nnc(-c3ccccc3)o2)c1)C1CCCCC1	53.2	-	-	-	-	49.3
CC(C)Sc1nc2c(c(=O)[nH]c(=O)n2C)n1Cc1ccc(Cl)cc1	-	-	-	23	-	-
COc1cccc(C(=O)N2CCN(C(=O)c3cccs3)CC2)c1OC	-	-	-	-	-	-
COc1ccc(-c2nc3c(Br)c(N)c(Br)cc3o2)cc1	73.0	-	-	.	.	-
CN1CCN(c2ccc(NC(=O)COc3ccccc3Cl)cc2)CC1	-	.	.	-4.13	-	-
COC(=O)CNC(=O)c1c(-c2ccccc2Cl)noc1C	-	-	-	-	.	-
COc1cccc(-c2nn3c(-c4ccccn4)nnc3s2)c1	-	-	-	.	-	-
Cc1cc(C)n(C(=O)c2ccc(NC(=O)CC(C)C)cc2)n1	-	-	-	-	90.3	-
SMILES	SF1 activator	M1 antagonist	M1 agonist	D1 mod	mHtt clearance	RORa activator
COc1ccccc1-c1nnc(NC(C)=O)s1	-	-	-	-	-	78.5
CCc1ccc(Nc2cc(=O)n(C3CCCCC3)c(=O)[nH]2)cc1	52	-	-	-	.	-
Cc1cccc(C)c1OCC(=O)Nc1cccc(-c2nnc(-c3ccccc3)o2)c1	-	-	-	.	.	-
Cc1cc(C(=O)Nc2cccc(C(=O)O)c2)oc1C	-	-	-	-4.35	.	-
O=C1c2oc3ccccc3c(=O)c2C(c2ccc(Br)cc2)N1c1ncccn1 (configuration not stated)	-	-	-	-	.	-
CCCCNC(=O)CC(=O)Nc1ccccc1C(=O)O	-	-	-	-	.	-
O=c1oc2ccccc2n1CCCOc1ccccc1	57.4	-	-	-	.	49.3
CCn1c(CC(C)C)n[nH]c1=S	-	-	-	-	.	-
COc1ccc(-c2nn3c(-c4ccccn4)nnc3s2)cc1OC	-	-	-	.	.	-
O=C(CN(C(=O)Cn1nnc(-c2cccs2)n1)c1cnc2ccccc2c1)NCC1CCCO1 (configuration not stated)	-	-	-	.	.	-
O=C(O)C1C2C=CC3(CN(C/C=C/c4ccccc4)C(=O)C13)O2 (configuration not stated)	-	.	.	-	.	-
CNc1oc(-c2cccs2)nc1C#N	-	-	-	.	-	-
Cc1ccc(-n2c(-c3ccccc3)nnc2-c2cccs2)cc1	.	.	.	.	-	.
Cc1cc(N)n2nc(-c3ccccc3)cc2n1	.	-	-	-3.43	.	.
Cc1ccc(CNC(=O)CCNC(=O)Cn2ccc3ccccc3c2=O)o1	-	-	-	-	-	-
CCOC(=O)N1CCC(NC(=O)c2cc3c(-c4ccc(OC)c(OC)c4)nn(C)c3s2)CC1	-	-	-	-	.	-
CC(=O)c1c(O)cc(=O)n(-c2ccccc2)c1-c1cccc2ccccc12	.	.	.	.	-	.
Cc1cc(N2CCN(C3CCCC3)CC2)n2ncc(-c3ccccc3)c2n1	-	-	-	-	.	-
O=C(NCc1cccnc1)c1c(F)c(F)c(F)c(F)c1F	-	.	.	.	-	-
c1coc(-c2nc3c4c5c(sc4ncn3n2)CCCC5)c1	-	-	-	-	-	-
COC(=O)Cn1cnc(=O)c(C#N)c1/C=C/N(C)C	-	-	-	-4.72	-	-
COc1ccc(NC(=O)c2cc3ccccn3n2)cc1	-	-	-	-4.7	-	-
COc1ccc(CNc2ccc3c(c2)nc(C)n3C)cc1	78.7	-	-	-	.	-
Cc1ccc(-c2nnc3c4ccccc4c(C)nn23)cc1NC(=O)c1ccco1	-	-	-	-	-	-
O=NC1=C(c2c(O)[nH]c3ccccc23)CCCC1	-	-	-	-	.	-
SMILES	SF1 activator	M1 antagonist	M1 agonist	D1 mod	mHtt clearance	RORa activator
CCOCCOC(=O)c1[nH]c2c(c1C)C(=O)CC(c1ccc(N(C)C)cc1)C2 (configuration not stated)	-	-	-	-	-	-
Cc1cc(NC(=O)c2cnn3cccnc23)no1	-	0.809	-	-	.	-
CCOC(=O)c1sc(NC(=O)c2ccc(Cl)s2)cc1C	53.6	-	-	-	-	78.2
CCOc1ncccc1C(=O)OCC(=O)c1cc(C)n(Cc2ccco2)c1C	56.8	-	-	-	.	90.8
Cc1cc(C)nc(-n2c(Nc3ccccc3)cc(=O)c3c(C)n(-c4ccccc4)c(=O)nc32)n1	-	-	-	-	-	-
CN1CCN(S(=O)(=O)c2ccc(NC(=O)c3ccc(Br)o3)cc2)CC1	-	-	-	-	.	-
Oc1ccc(-c2nnc(SCC3CCCCC3)o2)cc1	63.7	-	-	-	.	59.0
O=C(NC(=O)c1ccccc1)OCC1CCCN2CCCCC12 (configuration not stated)	.	.	.	.	-	.
CC1S/C(=C(\C#N)C(N)=O)N(c2ccc(F)cc2)C1=O (configuration not stated)	-	-	-	-	-	-
